# Source: ChEMBL document CHEMBL1255291, “Potent antimalarial activity of histone deacetylase inhibitor analogues” (Antimicrob Agents Chemother, 2008)
# Activity calls are given as the source filed them. The rule behind the calls is not given here.
# Legend:
# Plasmodium falciparum [1] = assay: Antimalarial activity against chloroquine-resistant Plasmodium falciparum Dd2 infected in O+ human erythrocytes by [3H]hypoxanthine incorporation assay; format: functional, organism-based
# In short: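 Parasites cultured in O+ human erythrocytes in RPMI 1640 with 10% heat-inactivated human serum. Synchronous ring-stage infected cells were set at 0.25% parasitemia and 2.5% hematocrit, and growth was measured by [3H]hypoxanthine incorporation. IC50 was taken against DMSO controls by linear interpolation of inhibition curves. Chloroquine served as the internal control. Triplicate wells, at least four separate occasions.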
# Plasmodium falciparum [2] = assay: Antimalarial activity against chloroquine-sensitive Plasmodium falciparum 3D7 infected in O+ human erythrocytes by [3H]hypoxanthine incorporation assay; format: functional, organism-based; settings: 3D7, 3 h
# [3] = Toxicity in neonatal foreskin fibroblasts; format: ADME, cell-based; settings: Fibroblast
# [4] = Selectivity index, ratio of IC50 for neonatal foreskin fibroblasts to IC50 for chloroquine-resistant Plasmodium falciparum Dd2
# [5] = Selectivity index, ratio of IC50 for neonatal foreskin fibroblasts to IC50 for chloroquine-sensitive Plasmodium falciparum 3D7
# Plasmodium falciparum [6] = assay: Antimalarial activity against Plasmodium falciparum infected in O+ human erythrocytes assessed as reduction in parasites at ring stage at 50 nM after 48 hrs by Giemsa staining based microscopy; format: functional, organism-based
# In short: (§1)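 Synchronous Dd2-infected erythrocytes at ring (~18 h postinvasion), trophozoite (~26 h) or schizont (~38 h) stage, starting parasitemia 0.2–1.0%, exposed to 50 or 200 nM; DMSO (<0.05%) vehicle controls. Parasitemia counted on Giemsa-stained thin smears over 2–4 days, at least 1,000 erythrocytes by two counters. 48 h means compared by ANOVA; three independent experiments.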
# Plasmodium falciparum [7] = assay: Antimalarial activity against Plasmodium falciparum infected in O+ human erythrocytes assessed as reduction in parasites at trophozoites stage at 200 nM after 48 hrs by Giemsa staining based microscopy; format: functional, organism-based; in short: as §1
# Plasmodium falciparum [8] = assay: Antimalarial activity against Plasmodium falciparum infected in O+ human erythrocytes assessed as reduction in parasites at trophozoites stage at 50 nM after 48 hrs by Giemsa staining based microscopy; format: functional, organism-based; in short: as §1
# Plasmodium falciparum [9] = assay: Antimalarial activity against Plasmodium falciparum infected in O+ human erythrocytes assessed as reduction in parasites at schizonts stage at 200 nM after 48 hrs by Giemsa staining based microscopy; format: functional, organism-based; in short: as §1
# Plasmodium falciparum [10] = assay: Antimalarial activity against Plasmodium falciparum infected in O+ human erythrocytes assessed as reduction in parasites at schizonts stage at 50 nM after 48 hrs by Giemsa staining based microscopy; format: functional, organism-based; in short: as §1
# Plasmodium falciparum [11] = assay: Inhibition of HDAC in Plasmodium falciparum Dd2 infected in O+ human erythrocytes assessed as alteration of histone acetylation at 20 to 500 nM after 3.5 hrs by Westen blot; format: organism-based
# In short: (§2)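 Late-trophozoite Dd2-infected erythrocytes (3 x 10^9) treated 3.5 h at 37°C at 20, 100 or 500 nM, DMSO vehicle controls. Saponin lysis, histones acid-extracted in 0.5 M HCl, acetone-precipitated, run on 15% SDS-PAGE (silver stain for loading). Western blot with anti-tetra-acetyl histone H4 antiserum (1:2,000), then HRP anti-rabbit (1:5,000).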
# Plasmodium falciparum [12] = assay: Antimalarial activity against Plasmodium falciparum infected in O+ human erythrocytes assessed as reduction in parasites at ring stage at 200 nM after 48 hrs by Giemsa staining based microscopy; format: functional, organism-based; in short: as §1
# Plasmodium falciparum [13] = assay: Antimalarial activity against chloroquine-resistant Plasmodium falciparum W2 infected in O+ human erythrocytes by [3H]hypoxanthine incorporation assay; format: functional, organism-based
# Plasmodium falciparum [14] = assay: Antimalarial activity against chloroquine-sensitive Plasmodium falciparum D6 infected in O+ human erythrocytes by [3H]hypoxanthine incorporation assay; format: functional, organism-based
# [15] = Toxicity in african green monkey Vero cells; format: cell-based; settings: African green monkey (Chlorocebus sabaeus)
# [16] = Selectivity index, ratio of IC50 for african green monkey (Cercopithecus aethiops) Vero cells to IC50 for chloroquine-resistant Plasmodium falciparum W2; format: toxicity, cell-based; settings: read-out: Ratio IC50
# [17] = Selectivity index, ratio of IC50 for african green monkey (Cercopithecus aethiops) Vero cells to IC50 for chloroquine-sensitive Plasmodium falciparum D6; format: toxicity, cell-based; settings: read-out: Ratio IC50
# Plasmodium falciparum [18] = assay: Inhibition of HDAC in Plasmodium falciparum Dd2 infected in O+ human erythrocytes assessed as alteration of histone acetylation at 500 nM after 3.5 hrs by Westen blot; format: organism-based; in short: as §2
# [19] = Toxicity in human WI38 cells; format: cell-based, WI-38
# [20] = Toxicity in breast fibroblasts; format: cell-based; settings: Fibroblast
# [21] = Selectivity index, ratio of IC50 for human WI38 cells to IC50 for chloroquine-resistant Plasmodium falciparum Dd2
# [22] = Selectivity index, ratio of IC50 for human WI38 cells to IC50 for chloroquine-sensitive Plasmodium falciparum 3D7
# Plasmodium falciparum [23] = assay: Antimalarial activity against Plasmodium falciparum; format: functional, organism-based
# In short: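 Dd2 and 3D7 grown in O-positive human erythrocytes, RPMI 1640 with 10% heat-inactivated human serum. Synchronous ring-stage infected cells, 0.25% parasitemia, 2.5% hematocrit; growth read as [3H]hypoxanthine incorporation versus DMSO controls. IC50 taken by linear interpolation of inhibition curves. Chloroquine as internal control; triplicate wells, at least four separate occasions.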
SMILES,IC50 (Plasmodium falciparum [1]),IC50 (Plasmodium falciparum [2]),IC50 [3],Ratio IC50 [4],Ratio IC50 [5],also measured
O=C(CCCCC[C@H](NC(=O)c1cc2ccccc2[nH]1)C(=O)Nc1cccc2cccnc12)NO,33 nM,13 nM,337 nM,10,26,inhibition (Plasmodium falciparum [6]): Active; inhibition (Plasmodium falciparum [7]): Active; inhibition (Plasmodium falciparum [8]): Active; inhibition (Plasmodium falciparum [9]): Active; inhibition (Plasmodium falciparum [10]): Active; inhibition (Plasmodium falciparum [11]): Active; inhibition (Plasmodium falciparum [12]): Active
O=C(CCCCCCC(=O)NO)NO [SUBEROHYDROXAMIC ACID],,,,,,IC50 (Plasmodium falciparum [13]): 1780 nM; IC50 (Plasmodium falciparum [14]): 940 nM; IC50 [15]: > 20 µM; selectivity ratio [16]: > 21; selectivity ratio [17]: > 21
O=C(/C=C/c1ccccc1)N[C@@H](CCCCCC(=O)NO)C(=O)NCc1ccccc1,102 nM,34 nM,4010 nM,39,118,
CN(C)c1ccc(C(=O)N[C@@H](CSCCCC(=O)NO)C(=O)NC2CCCc3ccccc32)cc1 (stereo not given in full),305 nM,,2200 nM,7,,
CC(C)(C)OC(=O)N[C@@H](CCCCCS)C(=O)NC1CCCC1,19900 nM,15200 nM,,,,
O=C(CCCCC[C@H](NC(=O)c1cc2ccccc2[nH]1)C(=O)NCc1ccccc1)NO,63 nM,34 nM,1260 nM,20,37,
O=C(/C=C\c1ccccc1)N[C@@H](CSCCCC(=O)NO)C(=O)NCc1ccccc1,339 nM,,800 nM,2,,
O=C(CCCCC[C@H](NC(=O)c1ccc(Br)cc1)C(=O)Nc1ccc(-c2ccccc2)cc1)NO,41 nM,22 nM,190 nM,5,9,
O=C(CCCCC[C@H](NC(=O)c1ccc(Br)cc1)C(=O)NCc1ccccc1)NO,334 nM,91 nM,5860 nM,17,64,
CC(/C=C/C(=O)NO)=C\[C@@H](C)C(=O)c1ccc(N(C)C)cc1 [TRICHOSTATIN],8 nM,11 nM,200 nM,25,18,inhibition (Plasmodium falciparum [7]): Active; inhibition (Plasmodium falciparum [9]): Active; inhibition (Plasmodium falciparum [18]): Active; inhibition (Plasmodium falciparum [12]): Active
O=C(CCCSC[C@H](NC(=O)c1ccc(Br)cc1)C(=O)NCc1ccccc1)NO,125 nM,,830 nM,13,,
O=C(/C=C/c1ccccc1)N[C@@H](CCCCCC(=O)NO)C(=O)Nc1cccc2cccnc12,39 nM,15 nM,1240 nM,32,83,inhibition (Plasmodium falciparum [6]): Active; inhibition (Plasmodium falciparum [7]): Active; inhibition (Plasmodium falciparum [8]): Active; inhibition (Plasmodium falciparum [9]): Active; inhibition (Plasmodium falciparum [10]): Active; inhibition (Plasmodium falciparum [11]): Active; inhibition (Plasmodium falciparum [12]): Active
CN(C)c1ccc(C(=O)N[C@@H](CCCCCC(=O)NO)C(=O)Nc2cccc3cccnc23)cc1,71 nM,19 nM,570 nM,8,30,
Nc1ccccc1NC(=O)c1ccc(CNC(=O)OCc2cccnc2)cc1 [ENTINOSTAT],7800 nM,8300 nM,,,,IC50 [19]: > 20 µM; IC50 [20]: 20 µM; selectivity ratio [21]: > 2.6; selectivity ratio [22]: > 2.4
CN(C)c1ccc(C(=O)N[C@@H](CSCCCC(=O)NO)C(=O)NCc2ccccc2)cc1,169 nM,,350 nM,2,,
CN(C)c1ccc(NC(=O)[C@H](CSCCCC(=O)NO)NC(=O)c2ccc(N(C)C)cc2)cc1,48 nM,,600 nM,12,,
CC(NC(=O)c1ccccc1/N=C/c1c(O)ccc2ccccc12)c1ccccc1 (stereo not given) [SIRTINOL],9100 nM,12900 nM,> 25000 nM,2.7,1.9,
CN(C)c1ccc(C(=O)N[C@@H](CSCCCC(=O)NO)C(=O)Nc2ccc(-c3ccccc3)cc2)cc1,128 nM,,320 nM,3,,
O=C(CCCCCCCC(=O)NO)NO [AZELAIC BIS HYDROXAMIC ACID],,,,,,IC50 (Plasmodium falciparum [23]): 3.2 µM
O=C(CCCCC[C@H](NC(=O)OCc1ccccc1)C(=O)Nc1ccc(-c2ccccc2)cc1)NO,105 nM,29 nM,2200 nM,21,76,
